Test results reported in ChEMBL document CHEMBL3259754, “Purine derivatives as potent Bruton's tyrosine kinase (BTK) inhibitors for autoimmune diseases” (Bioorg Med Chem Lett, 2014).
Each block holds one molecule with its values, some of them ahead of it.

Key:
[1] = target: Tyrosine-protein kinase BTK (Homo sapiens, UniProt Q06187); experiment: Inhibition of full length human wild type his-tagged BTK expressed in Sf9 cells using biotinylated peptide as substrate after 1 hr by Fluorescence assay
[2] = Selectivity ratio of IC50 for JAK2 (unknown origin) to IC50 for full length human wild type his-tagged BTK expressed in Sf9 cells
[3] = Selectivity ratio of IC50 for Flt3 (unknown origin) to IC50 for full length human wild type his-tagged BTK expressed in Sf9 cells
[4] = Selectivity ratio of IC50 for ITK (unknown origin) to IC50 for full length human wild type his-tagged BTK expressed in Sf9 cells
Liver microsome [5] = experiment: Stability in human liver microsomes assessed as compound remaining; type: ADME
[6] = Apparent permeability from basolateral to apical side of human Caco2 cells; type: ADME, cell-based; details: Caco-2
[7] = AUC (total) in CD1 mouse at 30 mg/kg, ip; type: ADME, organism-based; parameters: dose 30 mg/kg, route intraperitoneal; details: plasma
Method in brief: (§1)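 Mouse PK: single 30 mg/kg dose given IP as a Methocel suspension. Cmax, total AUC and t1/2 were taken from plasma exposure after dosing.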

Liver microsome [8] = experiment: Stability in rat liver microsomes assessed as compound remaining; type: ADME
[9] = Permeability of the compound by PAMPA; type: physicochemical; details: read-out: permeability
[10] = Aqueous solubility of the compound at pH 6; type: physicochemical
[11] = Half life in CD1 mouse at 30 mg/kg, ip; type: ADME, organism-based; parameters: dose 30 mg/kg, route intraperitoneal; details: in vivo; method in brief: as §1
[12] = Cmax in CD1 mouse at 30 mg/kg, ip; type: ADME, organism-based; parameters: dose 30 mg/kg, route intraperitoneal; details: in vivo; method in brief: as §1
Liver = experiment: Stability in mouse liver microsomes assessed as compound remaining; type: ADME
[13] = Aqueous solubility of the compound at pH 1; type: physicochemical
[14] = Apparent permeability from apical to basolateral side of human Caco2 cells; type: ADME, cell-based; details: Caco-2

Chain of Tyrosine-protein kinase BTK (Q06187 whole entry): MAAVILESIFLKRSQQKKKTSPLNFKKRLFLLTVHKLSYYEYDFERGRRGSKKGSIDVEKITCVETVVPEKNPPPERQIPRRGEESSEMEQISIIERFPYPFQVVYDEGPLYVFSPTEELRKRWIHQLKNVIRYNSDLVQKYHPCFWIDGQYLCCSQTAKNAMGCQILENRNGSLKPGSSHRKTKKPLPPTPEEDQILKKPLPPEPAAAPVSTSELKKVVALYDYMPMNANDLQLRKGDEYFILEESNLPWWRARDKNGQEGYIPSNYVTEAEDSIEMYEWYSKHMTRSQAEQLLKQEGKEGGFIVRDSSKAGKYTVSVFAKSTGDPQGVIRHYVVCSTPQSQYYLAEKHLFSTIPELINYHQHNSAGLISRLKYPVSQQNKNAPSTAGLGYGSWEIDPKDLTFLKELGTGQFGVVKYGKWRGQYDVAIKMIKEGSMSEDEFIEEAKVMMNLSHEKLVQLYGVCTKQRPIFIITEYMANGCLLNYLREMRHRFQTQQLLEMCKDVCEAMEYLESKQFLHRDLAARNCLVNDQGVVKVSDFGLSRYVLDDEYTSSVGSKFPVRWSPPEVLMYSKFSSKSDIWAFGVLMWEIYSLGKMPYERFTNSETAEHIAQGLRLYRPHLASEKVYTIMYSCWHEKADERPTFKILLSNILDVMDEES

IC50 [1]: > 50 µM
Structure (SMILES): Cc1c(NC(=O)c2ccc(C(C)(C)C)cc2)cccc1-c1nc(Nc2ccc(C(=O)N3CCOCC3)cc2)c2ncn(CCCc3ccccc3)c2n1
Ratio IC50 [2]: 1
Ratio IC50 [3]: 0.1
Ratio IC50 [4]: 1

IC50 [1]: > 50 µM
Structure (SMILES): CC(C)(C)c1ccc(C(=O)Nc2cccc(-c3nc(Nc4ccc(C(=O)N5CCOCC5)cc4)c4cccn4n3)c2)cc1

Stability (Liver microsome [5]): 14%
Papp B→A [6]: < 1.5 ×10⁻⁶ cm/s
AUC [7]: 32.5 µM·h
Stability (Liver microsome [8]): 36%
Papp [9]: 40.3 ×10⁻⁶ cm/s
solubility [10]: < 1 µg/mL
half-life [11]: 4.3 h
Cmax [12]: 3.8 µM
Stability (Liver): 68%
solubility [13]: < 1 µg/mL
Papp A→B [14]: < 1.5 ×10⁻⁶ cm/s
Structure (SMILES): Cc1c(NC(=O)c2ccc(C(C)(C)C)cc2)cccc1-c1nc(Nc2ccc(C(=O)N3CCOCC3)cc2)c2nc[nH]c2n1

IC50 [1]: > 50 µM
Structure (SMILES): CC(C)(C)c1ccc(C(=O)Nc2cccc(-c3nccc(Nc4ccc(C(=O)N5CCOCC5)cc4)n3)c2)cc1

IC50 [1]: 0.15 µM
Structure (SMILES): Cn1cnc2c(Nc3ccc(C(=O)N4CCOCC4)cc3)nc(-c3cccc(NC(=O)c4ccc(C(C)(C)C)cc4)c3)cc21
